The test system of data set [1] is subfoveal choroidal neovascularization (CNV) due to AMD. Particulars: intraocular injections every 6 weeks; ref Gragoudas et al., 2004; cited from earlier work.
For data set [2], the system named is retinal and choroidal neovascularization. Particulars: topical administration to the eye; ref Takahashi et al., 2003; cited from earlier work.
Data set [3] deals with laser-induced choroidal neovascularization (CNV). The data set can be described thus: Mouse model of laser-induced CNV. The conditions noted are these: 14 days. It is filed as in vivo, C57BL/6 mice.
Data set [4] can be described thus: Pharmacokinetics after topical dosing in mice. It is filed as in vivo, C57BL/6 mice. The conditions noted are these: for Plasma concentration (below level of detection): mouse, topical 1% TG100801, all time points, analyte = labelled compound.
Data set [5] is described as follows: Ocular safety assessment in rabbits. Type of data set: in vivo, Dutch Belted rabbits. Particulars: rabbit, 1% topical four times per day for 28 days. Put shortly: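 Dutch Belted rabbits (1.7–2.2 kg) had baseline gross and slit lamp exams. Each eye then received 40 µL of 1% test prodrug or vehicle topically four times daily for 28 days. Gross exams were done daily and slit lamp exams weekly. On Day 29, final exams and ERGs were done, then eyes were taken for histopathology.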

Data set [6] can be described thus: Ocular distribution of 14C-TG100801. It is filed as in vivo, Dutch-Belted rabbit. The conditions noted are these: rabbit, 30 min after single 40 µL topical 1% TG100801 containing 14C-TG100801, left eye; liquid scintillation counter. Put shortly:
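A single male Dutch-Belted rabbit (2.1 kg) received 25 µCi of 14C label in the dose. The label sits on a position kept after prodrug conversion, so counts cover prodrug plus active drug. About 30 mL blood was taken 30 min post-instillation. Blood and plasma were counted directly by liquid scintillation.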

For data set [7], the system named is retinal edema after retinal vein thrombosis. Type of data set: in vivo, Long Evans rats. Put shortly: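 Long Evans rats (250–275 g) got i.v. Rose Bengal (20 mg/kg), then laser thrombosis of one vein in the right eye. Both eyes received 10 µL test prodrug (0.3–1%) or vehicle, 5 doses over 3 days. Edema Index = (right AUC − left AUC)/left AUC. Scoring was blinded, n=9–11.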

For data set [8] the test system is unchanged. Nature of the data set: Rat model of retinal vein occlusion, retinal thickness by OCT. The conditions noted are these: topical 1% TG100801. It is filed as in vivo, Long Evans rats. The method in brief: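 The same Rose Bengal/laser vein-occlusion protocol and 5-dose topical schedule were used, with 1% test prodrug or vehicle; naive eyes served as comparators. Under ketamine/xylazine, vertical OCT scans covered 5 mm from the optic disc edge. Thickness was calculated at 6 evenly spaced points, and retinal area was derived. Assessment was blinded, n=17–21.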

The test system of data set [9] is kinase. Nature of the data set: Anti-kinase activity of the prodrug. Type of data set: biochemical. Particulars: data not shown.
Data set [10] can be described thus: Oral and intravenous administration, systemic exposure. Type of data set: in vivo. The conditions noted are these: data not shown; for Oral bioavailability: oral administration.
Data set [11] is described as follows: Body weight and tolerability in the mouse CNV study. It is filed as in vivo. Particulars: 14 days.
The target in data set [12] is VEGFR1 (Homo sapiens, UniProt P17948). Nature of the data set: Kinase inhibition assay. It is filed as biochemical. The method in brief: (§1)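 Kinase activity was measured by commercial services. IC50 is the mean of 3 independent experiments.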
VEGFR1, sequence (P17948 27-1338, species assumed): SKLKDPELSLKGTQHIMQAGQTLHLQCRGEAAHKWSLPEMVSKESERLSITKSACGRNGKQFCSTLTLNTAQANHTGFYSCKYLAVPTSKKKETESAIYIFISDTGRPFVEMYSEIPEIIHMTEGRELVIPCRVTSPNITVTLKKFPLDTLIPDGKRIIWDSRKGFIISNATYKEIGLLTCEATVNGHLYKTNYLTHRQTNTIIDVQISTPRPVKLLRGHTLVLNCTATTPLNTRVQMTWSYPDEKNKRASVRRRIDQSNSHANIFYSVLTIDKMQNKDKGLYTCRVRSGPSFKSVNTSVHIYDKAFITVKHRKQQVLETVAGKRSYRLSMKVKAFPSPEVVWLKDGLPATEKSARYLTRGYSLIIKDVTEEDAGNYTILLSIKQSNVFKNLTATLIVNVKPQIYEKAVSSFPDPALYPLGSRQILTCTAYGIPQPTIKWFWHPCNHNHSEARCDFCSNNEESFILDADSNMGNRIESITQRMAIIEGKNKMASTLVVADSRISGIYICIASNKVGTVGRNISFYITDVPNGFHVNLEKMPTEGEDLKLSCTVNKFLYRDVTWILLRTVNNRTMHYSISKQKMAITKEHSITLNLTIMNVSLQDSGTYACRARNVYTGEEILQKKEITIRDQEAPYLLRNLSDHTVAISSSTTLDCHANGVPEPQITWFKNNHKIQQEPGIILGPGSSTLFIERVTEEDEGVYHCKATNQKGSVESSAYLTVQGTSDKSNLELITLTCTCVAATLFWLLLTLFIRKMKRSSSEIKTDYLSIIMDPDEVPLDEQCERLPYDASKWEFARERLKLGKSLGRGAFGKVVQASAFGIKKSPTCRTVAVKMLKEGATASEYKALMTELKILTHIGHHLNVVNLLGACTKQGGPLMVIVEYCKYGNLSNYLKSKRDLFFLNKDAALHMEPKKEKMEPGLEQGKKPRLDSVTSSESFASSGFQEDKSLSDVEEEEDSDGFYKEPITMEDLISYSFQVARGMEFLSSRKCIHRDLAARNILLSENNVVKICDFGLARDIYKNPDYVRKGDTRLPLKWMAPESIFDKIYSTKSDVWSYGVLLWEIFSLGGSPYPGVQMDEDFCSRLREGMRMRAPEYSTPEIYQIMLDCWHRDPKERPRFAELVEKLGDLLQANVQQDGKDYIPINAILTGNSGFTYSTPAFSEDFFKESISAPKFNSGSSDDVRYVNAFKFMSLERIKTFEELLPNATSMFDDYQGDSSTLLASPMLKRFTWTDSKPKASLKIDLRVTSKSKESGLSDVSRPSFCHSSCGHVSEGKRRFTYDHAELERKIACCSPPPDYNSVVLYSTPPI
The target of data set [13] is VEGFR2 (Homo sapiens, UniProt P35968). The data set can be described thus: Kinase inhibition assay. It is filed as biochemical. The method in brief:
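Kinase inhibition was run by commercial services, with the test compound supplied as a DMSO stock. IC50 is the mean from 3 independent experiments.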

Data set [14] concerns the target FGFR1 (Homo sapiens, UniProt P11362). The data set can be described thus: Kinase inhibition assay. It is filed as biochemical. The method in brief: as §1
Data set [15] concerns the target FGFR2 (Homo sapiens, UniProt P21802). Nature of the data set: Kinase inhibition assay. Type of data set: biochemical. The method in brief: as §1
Data set [16] concerns the target PDGFRβ (Homo sapiens, UniProt P09619). Nature of the data set: Kinase inhibition assay. It is filed as biochemical. Put shortly:
as §1

In data set [17] the target is Fgr (Homo sapiens, UniProt P09769). The data set can be described thus: Kinase inhibition assay. It is filed as biochemical. The method in brief: as §1
Fgr, sequence (P09769 whole entry, species assumed): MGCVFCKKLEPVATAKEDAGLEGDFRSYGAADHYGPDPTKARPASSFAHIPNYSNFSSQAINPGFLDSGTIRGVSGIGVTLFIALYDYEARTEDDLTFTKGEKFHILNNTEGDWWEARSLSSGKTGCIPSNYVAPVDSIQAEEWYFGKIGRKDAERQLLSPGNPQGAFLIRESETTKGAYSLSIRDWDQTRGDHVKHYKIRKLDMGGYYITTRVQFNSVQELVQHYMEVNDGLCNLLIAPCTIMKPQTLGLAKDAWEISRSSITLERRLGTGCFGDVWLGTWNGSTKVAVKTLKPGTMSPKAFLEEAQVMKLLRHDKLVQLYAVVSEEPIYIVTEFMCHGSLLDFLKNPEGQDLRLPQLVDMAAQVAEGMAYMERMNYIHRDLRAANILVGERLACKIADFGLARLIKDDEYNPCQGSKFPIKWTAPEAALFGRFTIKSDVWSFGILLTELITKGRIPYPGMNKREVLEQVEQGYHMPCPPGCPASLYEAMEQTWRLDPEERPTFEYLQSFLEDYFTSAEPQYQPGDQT
Data set [18] concerns the target Fyn (Homo sapiens, UniProt P06241). The data set can be described thus: Kinase inhibition assay. It is filed as biochemical. Put shortly: as §1
Data set [19] concerns the target Hck (Homo sapiens, UniProt P08631). Nature of the data set: Kinase inhibition assay. Type of data set: biochemical. The method in brief:
as §1

Data set [20] has as its target Lck (Homo sapiens, UniProt P06239). The data set can be described thus: Kinase inhibition assay. It is filed as biochemical.
The target of data set [21] is Lyn (Homo sapiens, UniProt P07948). The data set can be described thus: Kinase inhibition assay. It is filed as biochemical. Put shortly:
as §1

The target of data set [22] is Src (Homo sapiens, UniProt P12931). Nature of the data set: Kinase inhibition assay. Type of data set: biochemical.
In data set [23] the target is Yes (Homo sapiens, UniProt P07947). The data set can be described thus: Kinase inhibition assay. It is filed as biochemical. The method in brief: as §1
For data set [24], the system named is human retinal microvascular EC. The data set can be described thus: Endothelial cell proliferation assay. Type of data set: cell-based. The conditions noted are these: 48 hr; 10% FBS, 50 ng/mL rhVEGF; mean ± SEM, N= 3. Put shortly:
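Human retinal microvascular EC were grown 48 hr with test compound (2 nM–5 µM) or DMSO vehicle in medium containing 10% FBS, 50 µg/mL heparin and 50 ng/mL rhVEGF. Cell number was read by XTT assay.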

Data set [25] has as its system VEGF-induced phosphorylation of extracellular signal-regulated kinase (ERK). Nature of the data set: Western blot of VEGF-induced signaling in microvascular EC. It is filed as cell-based, human. The conditions noted are these: 1 µM for 1 hr, then rhVEGF 50 ng/ml 10 min. The method in brief:
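Endothelial cells were held overnight in serum- and growth factor-free medium before test compound exposure. After 10 min rhVEGF, cells were lysed and blotted for phosphorylated Erk1/2, with total STAT3 as loading control. Comparison groups were no-VEGF and VEGF-only cultures.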
In general terms: A western blot detects proteins with antibodies after separation by electrophoresis.

A short description of data set [26]: Ocular tissue levels after i.p. dosing in mice. Type of data set: in vivo, C57BL/6 mice. Particulars: C57BL/6, mouse, ip, 5 mg/kg. The method in brief:
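C57BL/6 mice (15–20 g) got 5 mg/kg test compound i.p. twice daily for 4 days, then a single dose on Day 5. Eyes were taken 5 hr later, dissected into retina and sclera/choroid eye cups, and pooled (N=2–4). Tissue was homogenized in RIPA, extracted with acetonitrile containing internal standards and quantified by LC/MS/MS against standards made in naive tissue.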

Read-outs that look alike come from different tables or passages of the source.

Lyn, sequence (P07948 whole entry, species assumed): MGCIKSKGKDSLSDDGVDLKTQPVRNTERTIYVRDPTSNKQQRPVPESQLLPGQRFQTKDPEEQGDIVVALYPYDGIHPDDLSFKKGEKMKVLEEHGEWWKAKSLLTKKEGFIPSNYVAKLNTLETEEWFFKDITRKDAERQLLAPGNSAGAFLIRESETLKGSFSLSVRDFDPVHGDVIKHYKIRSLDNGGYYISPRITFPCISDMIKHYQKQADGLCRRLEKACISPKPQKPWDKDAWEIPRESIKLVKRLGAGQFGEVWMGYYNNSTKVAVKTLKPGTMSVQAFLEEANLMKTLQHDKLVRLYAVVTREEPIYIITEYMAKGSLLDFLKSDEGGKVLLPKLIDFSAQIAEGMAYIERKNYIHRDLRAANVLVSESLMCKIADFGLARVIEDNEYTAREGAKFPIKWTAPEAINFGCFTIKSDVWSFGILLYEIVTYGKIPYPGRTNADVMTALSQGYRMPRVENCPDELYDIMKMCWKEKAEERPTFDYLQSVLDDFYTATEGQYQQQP
FGFR2, sequence (P21802 22-821, species assumed): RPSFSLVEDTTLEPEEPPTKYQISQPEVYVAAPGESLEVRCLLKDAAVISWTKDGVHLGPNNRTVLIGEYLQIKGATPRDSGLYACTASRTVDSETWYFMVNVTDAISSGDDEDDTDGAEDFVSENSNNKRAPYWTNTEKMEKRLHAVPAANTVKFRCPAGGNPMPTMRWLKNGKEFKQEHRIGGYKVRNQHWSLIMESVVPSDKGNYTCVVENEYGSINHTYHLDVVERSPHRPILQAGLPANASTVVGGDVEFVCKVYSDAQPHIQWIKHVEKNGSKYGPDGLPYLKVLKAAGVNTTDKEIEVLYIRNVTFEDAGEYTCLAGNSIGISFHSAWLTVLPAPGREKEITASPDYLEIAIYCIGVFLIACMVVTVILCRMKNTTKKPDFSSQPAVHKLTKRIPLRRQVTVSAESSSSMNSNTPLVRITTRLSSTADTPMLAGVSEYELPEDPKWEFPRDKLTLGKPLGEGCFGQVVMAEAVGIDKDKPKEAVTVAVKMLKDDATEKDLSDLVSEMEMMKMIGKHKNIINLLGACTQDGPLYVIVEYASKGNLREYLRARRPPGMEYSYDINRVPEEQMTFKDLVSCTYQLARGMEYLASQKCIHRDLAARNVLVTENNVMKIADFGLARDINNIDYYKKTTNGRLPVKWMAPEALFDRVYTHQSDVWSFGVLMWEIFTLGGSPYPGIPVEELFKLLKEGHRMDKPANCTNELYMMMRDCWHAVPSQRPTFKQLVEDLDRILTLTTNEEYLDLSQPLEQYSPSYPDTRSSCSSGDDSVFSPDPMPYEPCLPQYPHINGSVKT
Lck, sequence (P06239 whole entry, species assumed): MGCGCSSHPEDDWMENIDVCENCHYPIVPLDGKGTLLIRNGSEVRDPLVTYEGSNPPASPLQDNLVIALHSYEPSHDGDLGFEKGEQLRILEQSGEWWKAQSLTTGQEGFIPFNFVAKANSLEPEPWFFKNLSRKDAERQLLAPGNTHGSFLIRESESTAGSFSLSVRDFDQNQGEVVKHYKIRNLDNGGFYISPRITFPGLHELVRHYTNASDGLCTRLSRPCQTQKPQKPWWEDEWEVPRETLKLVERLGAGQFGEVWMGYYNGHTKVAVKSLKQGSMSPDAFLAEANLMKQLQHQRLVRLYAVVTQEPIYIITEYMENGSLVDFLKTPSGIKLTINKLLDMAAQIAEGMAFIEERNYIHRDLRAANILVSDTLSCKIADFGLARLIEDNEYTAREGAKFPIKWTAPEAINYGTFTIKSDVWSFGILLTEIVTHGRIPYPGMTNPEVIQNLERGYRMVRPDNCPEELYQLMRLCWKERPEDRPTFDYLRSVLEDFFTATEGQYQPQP
PDGFRβ, sequence (P09619 33-1106, species assumed): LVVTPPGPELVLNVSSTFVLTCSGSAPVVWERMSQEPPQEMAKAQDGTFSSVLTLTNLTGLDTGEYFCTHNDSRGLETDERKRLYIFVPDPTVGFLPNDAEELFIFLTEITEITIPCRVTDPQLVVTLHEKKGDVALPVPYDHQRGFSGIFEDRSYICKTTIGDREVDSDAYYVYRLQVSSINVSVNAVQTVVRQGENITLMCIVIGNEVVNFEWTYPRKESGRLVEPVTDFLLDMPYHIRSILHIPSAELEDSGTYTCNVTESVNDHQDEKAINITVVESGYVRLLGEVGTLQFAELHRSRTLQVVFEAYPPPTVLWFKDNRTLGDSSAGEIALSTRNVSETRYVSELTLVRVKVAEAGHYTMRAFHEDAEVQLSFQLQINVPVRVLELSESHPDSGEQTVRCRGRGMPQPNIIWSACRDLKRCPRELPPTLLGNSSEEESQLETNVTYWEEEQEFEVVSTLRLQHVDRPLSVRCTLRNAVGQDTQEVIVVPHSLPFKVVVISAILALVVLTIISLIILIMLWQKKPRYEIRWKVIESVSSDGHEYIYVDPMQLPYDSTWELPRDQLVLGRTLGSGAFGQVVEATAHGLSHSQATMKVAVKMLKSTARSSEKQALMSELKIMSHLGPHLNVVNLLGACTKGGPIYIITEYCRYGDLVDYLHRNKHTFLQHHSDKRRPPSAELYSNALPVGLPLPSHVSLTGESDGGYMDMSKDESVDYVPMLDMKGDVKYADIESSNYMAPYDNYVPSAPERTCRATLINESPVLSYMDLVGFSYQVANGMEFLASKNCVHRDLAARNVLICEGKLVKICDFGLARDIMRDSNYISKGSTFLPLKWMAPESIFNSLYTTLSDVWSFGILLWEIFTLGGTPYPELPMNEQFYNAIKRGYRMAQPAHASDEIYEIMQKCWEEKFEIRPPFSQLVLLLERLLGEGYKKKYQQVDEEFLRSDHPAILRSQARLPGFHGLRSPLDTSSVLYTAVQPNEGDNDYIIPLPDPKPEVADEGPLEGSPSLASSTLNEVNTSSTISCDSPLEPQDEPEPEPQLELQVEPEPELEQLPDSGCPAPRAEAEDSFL

Turning to pegaptanib, in data set [1], the “Severe vision loss over 1 year” value was “reduction in severe vision loss”.
Regarding `NC(=O)Cc1cccc(C(=O)c2ccccc2)c1N` [nepafenac], the “Effect on retinal and choroidal neovascularization” value in [2] is “inhibits retinal and choroidal neovascularization”.
Turning to `Cc1cc(-c2cc(OC(=O)c3ccccc3)ccc2Cl)cc2nnc(Nc3ccc(OCCN4CCCC4)cc3)nc12` [TG100801, 4-chloro-3-(5-methyl-3-{[4-(2-pyrrolidin-1-ylethoxy)phenyl]amino}-1,2,4-benzotriazin-7-yl)phenyl benzoate], in data set [3] (topical 1% TG100801 twice a day, P= 0.036), the “Reduction of CNV area relative to vehicle” value came out at 58%. The “Plasma concentration (below level of detection)” value in data set [4] is reported as less than 2 nM. Also, in data set [5], the “Daily gross exams and weekly slit lamp exams” value was “did not detect ocular changes beyond baseline responses”; the “Electroretinograms (ERG) pre- and post-study” value is listed as “no meaningful changes”; the “Ocular histopathology at study end” value is “normal ocular histology”; the “Ocular tolerability, overall judgement” value is listed as “well-tolerated”. Also, in [5] (data not shown), the “Body weight during the study” value is “did not lose weight”. The “Radioactivity in plasma samples” value in data set [6] is “absence of detectable radioactivity”. Besides, the “Reduction in edema (Edema Index, fluorescein leakage) vs vehicle” value in [7] (topical 0.3% TG100801, 5 applications over 3 days, P= 0.002) is recorded as 47%. Also, the “Reduction in edema (Edema Index, fluorescein leakage) vs vehicle” value in data set [7] (topical 1% TG100801, 5 applications over 3 days, P = 0.039) amounted to 32%. The “Average retinal area in the region encompassed by the OCT scans” value in [8] (thrombosed eyes, naive 203 ± 2, vehicle 327 ± 23) is on record as 257 ± 13 µm^2. Besides, the “Reduction of retinal thickness vs vehicle at points along 5 mm OCT scans” value in data set [8] (5 out of 6 points, P< 0.05) is recorded as 15–26%. In [8] (P= 0.013), the “Reduction of average retinal area vs vehicle-treated group” value is listed as 21%. Besides, the Anti-kinase activity entry in data set [9] is reported as “does not display meaningful anti-kinase activity”. In addition, in data set [10], the “Clearance after intravenous administration” value is “rapidly cleared” and the Oral bioavailability result is on record as “oral administration does not result in detectable levels in the circulation”. In addition, in [11] (mouse, topical 0.6% and 1% twice a day), the “Ocular tolerability by slit lamp examination” value is “well tolerated with no signs of irritation, inflammation, or other ocular toxicity”.
Regarding `Cc1cc(-c2cc(O)ccc2Cl)cc2nnc(Nc3ccc(OCCN4CCCC4)cc3)nc12` [TG100572, 4-chloro-3-(5-methyl-3-{[4-(2-pyrrolidin-1-ylethoxy)phenyl]amino}-1,2,4-benzotriazin-7-yl)phenol], the IC50 in data set [12] was 2 nM; in data set [13] it was 7 nM; in [14], 2 nM; in data set [15], 16 nM; in data set [16], 13 nM; in data set [17] it was 5 nM. Moreover, the IC50 came out at 0.5 nM in data set [18]; 6 nM in data set [19]; 0.1 nM in data set [20]; 0.4 nM in data set [21]; 1 nM in data set [22]; 0.2 nM in data set [23]. In data set [24], the “ED50, inhibition of vascular endothelial cell proliferation” value stood at 610 ± 71 nM. In addition, in data set [25], the “VEGF-induced phosphorylation of ERK” value is listed as “blocked VEGF-induced phosphorylation of extracellular signal-regulated kinase (ERK)”. Further, in data set [3] (TG100572 5 mg/kg i.p. daily, P< 0.001), the “Reduction of CNV area compared to vehicle” value is on record as 40%. For the same molecule, the figures for the concentration at 5 h in data set [26] (choroid/sclera) and in data set [26] (retina) were 9000 nM and 818 nM, respectively. Further, the AUC(0-t) in data set [4] (C57BL/6, mouse, posterior eyecup (sclera/choroid/retina), topical or ocular, 1 %) was 6.8 µM·h. For the same molecule, the Tmax in [4] (C57BL/6, mouse, sclera/choroid, topical or ocular, 1 %) was 1 h. Moreover, the “Plasma concentration (below level of detection)” value in data set [4] is given as less than 2 nM. In addition, the “Clearance after intravenous administration” value in [10] is listed as “rapidly cleared”. Also, the Oral bioavailability result in [10] is “oral administration does not result in detectable levels in the circulation”. The “Body weight loss over the study” value in data set [11] (TG100572 5 mg/kg i.p. daily, vehicle gained 1%, P= 0.006) came to 11%.

A word on the IC50: it is the concentration at which inhibition is half-maximal. A low value points to greater potency. The term AUC(0-t) denotes the area under the concentration-time curve up to a stated or last time point. Lower therefore signals less exposure. What is called Tmax is the time at which the peak concentration occurs.

Source of the values: publication PMC3032767 (Journal of cellular physiology, 2008).
